This note sets out measurements from ChEMBL document CHEMBL1143003, “Novel tricyclic compounds having acetylene groups at C-8a and cyano enones in rings A and C: highly potent anti-inflammatory and cytoprotective agents” (J Med Chem, 2007).

In test [1] the target is T1, Heme oxygenase 1 (Mus musculus) (UniProt P14901).
T1 sequence (whole entry): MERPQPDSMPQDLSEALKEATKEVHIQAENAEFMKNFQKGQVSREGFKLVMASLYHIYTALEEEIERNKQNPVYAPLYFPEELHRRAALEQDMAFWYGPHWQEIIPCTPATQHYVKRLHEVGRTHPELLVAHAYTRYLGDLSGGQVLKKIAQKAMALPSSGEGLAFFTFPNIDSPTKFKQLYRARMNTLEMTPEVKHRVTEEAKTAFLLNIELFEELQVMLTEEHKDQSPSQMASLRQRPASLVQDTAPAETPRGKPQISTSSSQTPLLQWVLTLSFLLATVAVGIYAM
Put plainly: Induction of HO1 in CD1 mouse stomach at 1 umol, po after 6 hrs. It is filed as organism-based. In outline: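 Male CD-1 mice, three per group, were each gavaged with a single 1 μmol dose. HO-1 induction was then assessed in the stomach.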

The target in test [2] is T1, Heme oxygenase 1 (Mus musculus). Put plainly: Induction of HO1 in CD1 mouse liver at 1 umol, po after 6 hrs. It is filed as organism-based. In outline:
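Compound given orally at 1 μmol. Livers were collected 6 h later, and HO-1 protein was measured by Western blot.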

In another test the test system is RAW. Put plainly: Inhibition of interferon gamma-stimulated NO production in RAW 264.7 cells after 24 hrs. The test is classed as functional, cell-based, Mus musculus.

The source made the active and inactive calls. No cut-off for these calls is given here.

`C#C[C@]12C=C(C#N)C(=O)C=C1[C@@]1(C)C=C(C#N)C(=O)C(C)(C)[C@@H]1CC2` (racemic) [listing 1 of 2 here]: the outcome in test [1] and in test [2] was Active.
`CC1(C)C(=O)C(C#N)=C[C@]2(C)C3=CC(=O)C(C#N)=C[C@]3(C#C[Si](C)(C)C)CC[C@@H]12` showed an IC50 with RAW (Mus musculus, RAW, 24 h) of 3 nM.
On the same count and under the same terms, with `CCC#C[C@]12C=C(C#N)C(=O)C=C1[C@@]1(C)C=C(C#N)C(=O)C(C)(C)[C@@H]1CC2` (racemic) the figure was 20 nM.
On the same count and under the same terms, to `CC[C@]12C=C(C#N)C(=O)C=C1[C@@]1(C)C=C(C#N)C(=O)C(C)(C)[C@@H]1CC2` (racemic) belongs 10 nM.
Molecule `CC1(C)CC[C@]2(C(=O)O)CC[C@]3(C)[C@H](C(=O)C=C4[C@@]5(C)C=C(C#N)C(=O)C(C)(C)[C@@H]5CC[C@]43C)[C@@H]2C1` [BARDOXOLONE] displayed an IC50 in the test on RAW (Mus musculus, RAW, 24 h) of 20 nM. Besides, the outcome in test [1] and in test [2] was Active.
`C#C[C@]12C=C(C#N)C(=O)C=C1[C@@]1(C)C=C(C#N)C(=O)C(C)(C)[C@@H]1CC2` registered an IC50 in the test with RAW (raw) of 3 nM.
Regarding `CC1(C)CC[C@]2(C(=O)n3ccnc3)CC[C@]3(C)[C@H](C(=O)C=C4[C@@]5(C)C=C(C#N)C(=O)C(C)(C)[C@@H]5CC[C@]43C)[C@@H]2C1`, the IC50 in the test with RAW (Mus musculus, RAW, 24 h) was found to be 1 nM. The result in test [1] and in test [2] was Active.
In turn, `C#C[C@@]12C=C(C#N)C(=O)C=C1[C@]1(C)C=C(C#N)C(=O)C(C)(C)C1CC2` (some centres undefined) yielded a half-inhibitory concentration (IC50) in the test with RAW (Mus musculus, RAW, 24 h) of 1 nM.
Still for that read-out and setting: with `CC1(C)C(=O)C(C#N)=C[C@]2(C)C3=CC(=O)C(C#N)=C[C@]3(C#CC#N)CC[C@@H]12` (racemic) the figure was 4 nM; with `CC1(C)CC[C@]2(C#N)CC[C@]3(C)C(C(=O)C=C4[C@@]5(C)C=C(C#N)C(=O)C(C)(C)[C@@H]5CC[C@]43C)C2C1` (some centres undefined) [CDDO-CN], 1 nM.
Same read-out and setting: to `C=C[C@]12C=C(C#N)C(=O)C=C1[C@@]1(C)C=C(C#N)C(=O)C(C)(C)[C@@H]1CC2` (racemic) belongs 10 nM; to `C[C@@H]1C[C@H]2[C@@H]3CCC4=CC(=O)C=C[C@]4(C)[C@@]3(F)[C@@H](O)C[C@]2(C)[C@@]1(O)C(=O)CO` [DEXAMETHASONE], 20 nM.
In the test with RAW (Mus musculus, RAW, 24 h), `CC1(C)C(=O)C(C#N)=C[C@]2(C)C3=CC(=O)C(C#N)=C[C@]3(C)CC[C@@H]12` came in with an IC50 of 30 nM. The outcome in test [1] and in test [2] was Active.
For `CC1(C)C(=O)C(C#N)=C[C@]2(C)C3=CC(=O)C(C#N)=CC3(C#C[Si](C)(C)C)CC[C@@H]12` (mixture of isomers), the IC50 in the test with RAW (Mus musculus, RAW, 24 h) was 3 nM.
Same read-out and setting: with `CC1(C)C(=O)C(C#N)=C[C@@]2(C)C3=CC(=O)C(C#N)=C[C@@]3(C#C[Si](C)(C)C)CCC12` (some centres undefined) the figure was 2 nM.
Molecule `C#C[C@]12C=C(C#N)C(=O)C=C1[C@@]1(C)C=C(C#N)C(=O)C(C)(C)[C@@H]1CC2` (racemic) [listing 2 of 2 here] had an IC50 with RAW (raw) of 1 nM.
`CC#C[C@]12C=C(C#N)C(=O)C=C1[C@@]1(C)C=C(C#N)C(=O)C(C)(C)[C@@H]1CC2` (racemic) returned an IC50 in the test with RAW (Mus musculus, RAW, 24 h) of 5 nM.
